From article PMC6873108 (Journal of Medicinal Chemistry, 2019)
pIC50: −log10 of the molar value. “Also recorded” adds a separate entry of the source. Each block holds one compound with its values, some of them ahead of it.

Assays:
[1] = mice; as reported; cited from earlier work
[2] = cited from earlier work
P. aeruginosa PA14 = conditions: vs DMSO control; cited from earlier work
Plasma stability assay = format: in vitro ADME, mouse; conditions: 25 μM, 37 °C, period of 120 min
In short: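 Test compound (DMSO stock) spiked into mouse plasma (pH 7.4) at final 25 μM and incubated at 37 °C. Samples taken at 0, 15, 30, 60, 90 and 120 min, extracted with methanol containing internal standard (5 min shaking), centrifuged, and supernatants analyzed by reversed-phase C18 HPLC (water/acetonitrile + 0.1% formic acid gradient). Controls were procaine, propoxycaine and procainamide at 250 μM.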

LecBPAO1 = LecBPAO1 (Pseudomonas aeruginosa, UniProt Q9HYN5); experiment: Isothermal titration calorimetry; format: binding; conditions: ITC, 25 °C, mean
LecBPA14 [3] = biological target: T1, LecBPA14 (Pseudomonas aeruginosa, UniProt A0A0H2ZE85); conditions: ITC, 25 °C, mean
T1 sequence (A0A0H2ZE85 2-115): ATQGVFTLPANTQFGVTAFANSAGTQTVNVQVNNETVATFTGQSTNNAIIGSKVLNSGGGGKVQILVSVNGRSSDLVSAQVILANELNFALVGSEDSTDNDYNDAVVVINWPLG

[4] = tested on: mCherry-expressing P. aeruginosa; experiment: Bacterial growth by total fluorescence intensity; format: cell-based, Pseudomonas aeruginosa; conditions: 100 μM, 23 h, vs DMSO control
LecBPA14 [5] = biological target: T1, LecBPA14; conditions: read-out: LecBPA14 IC50; previously published; cited from earlier work
Hep G2 cells = experiment: MTT assay; format: cell-based, human; conditions: up to 100 μM, 24 h
In short: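 Hep G2 cells grown in DMEM + 10% heat-inactivated FCS (37 °C, 5% CO2) to 75% confluency, then exposed 24 h to compound (0.01–100 μM; DMSO stock diluted in PBS, final 0.1% DMSO). Controls: vehicle, medium, and cells lysed with 0.5% Triton X-100. After two washes, MTT (final 1 mg/mL) for 3 h, then 0.04 M HCl/2-propanol for 15 min at room temperature. A560 read against 670 nm reference; normalized as (A–B)/(C–B) to Triton and vehicle controls.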

Plasma protein binding = format: in vitro ADME, mouse; conditions: murine plasma, 100 μM, 37 °C, 2 h

LecBPAO1, sequence (Q9HYN5 2-115 limits assumed): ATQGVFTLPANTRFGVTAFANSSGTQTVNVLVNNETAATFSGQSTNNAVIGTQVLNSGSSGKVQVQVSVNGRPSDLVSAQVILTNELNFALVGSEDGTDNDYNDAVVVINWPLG

Compound: C[C@@H]1O[C@H](CNS(=O)(=O)c2cccs2)[C@@H](O)[C@H](O)[C@@H]1O [Compound 7]
toxicity in a murine pharmacokinetics model [1]: nontoxic
metabolic stability against liver microsomes and murine plasma [2]: good metabolic stability

Compound: CO[C@@H]1O[C@@H](C)[C@@H](O)[C@@H](O)[C@@H]1O [Compound 42, methyl α-L-fucoside]
effect on biofilm formation (P. aeruginosa PA14): nonsignificant effect

Compound: Cc1cc(C)c(S(=O)(=O)NC[C@H]2O[C@@H](C)[C@@H](O)[C@@H](O)[C@@H]2O)c(C)c1 [Compound 6]
toxicity in a murine pharmacokinetics model [1]: nontoxic
metabolic stability against liver microsomes and murine plasma [2]: good metabolic stability

Compound: CO[C@H]1O[C@H](CO)[C@@H](O)[C@H](O)[C@@H]1O [Compound 1, methyl α-D-mannoside]
effect on biofilm formation (P. aeruginosa PA14): nonsignificant effect

Compound: COc1ccc(/C=C/C(=O)NC[C@H]2O[C@@H](C)[C@@H](O)[C@@H](O)[C@@H]2O)cc1OC [Compound 5]
pIC50 (LecBPA14 [5]): 5.55

Now from value to compound, other results behind:

stability in murine plasma (Plasma stability assay): fully stable
Compound: Cc1ccc(S(=O)(=O)NC[C@H]2O[C@@H](C)[C@@H](O)[C@@H](O)[C@@H]2O)s1 [Compound 23, N-β-L-Fucopyranosylmethyl 5-Methyl-2-thiophenesulfonamide]

stability in murine plasma (Plasma stability assay): fully stable
Compound: Cc1oncc1S(=O)(=O)NC[C@H]1O[C@@H](C)[C@@H](O)[C@@H](O)[C@@H]1O [Compound 17, N-β-L-Fucopyranosylmethyl 5-Methyl-4-isoxazolesulfonamide]

stability in murine plasma (Plasma stability assay): fully stable
Compound: C[C@@H]1O[C@H](CNS(=O)(=O)c2cc(Cl)c(Cl)s2)[C@@H](O)[C@H](O)[C@@H]1O [Compound 27, N-β-L-Fucopyranosylmethyl 4,5-Dichloro-2-thiophenesulfonamide]

-TΔS LecBPAO1 (LecBPAO1): 3.23 kcal/mol
ΔH LecBPAO1 (LecBPAO1): -11.3 kcal/mol
-TΔS LecBPA14 (LecBPA14 [3]): 0.789 kcal/mol
ΔH LecBPA14 (LecBPA14 [3]): -9.66 kcal/mol
stability in murine plasma (Plasma stability assay): fully stable
Compound: Cc1cc(S(=O)(=O)NC[C@H]2O[C@@H](C)[C@@H](O)[C@@H](O)[C@@H]2O)c(C)s1 [Compound 22, N-β-L-Fucopyranosylmethyl 2,5-Dimethyl-3-thiophenesulfonamide]
bacterial growth (total fluorescence intensity) [4]: comparable densities

stability in murine plasma (Plasma stability assay): fully stable
Compound: C[C@@H]1O[C@H](CNS(=O)(=O)c2ccc(C#Cc3ccccc3)s2)[C@@H](O)[C@H](O)[C@@H]1O [Compound 29, N-β-L-Fucopyranosylmethyl 5-Phenylethynyl-2-thiophenesulfonamide]
bacterial growth (total fluorescence intensity) [4]: comparable densities
toxicity to Hep G2 cells (in words) (Hep G2 cells): weak toxicity; also recorded: moderate mammalian cytotoxicity
plasma protein binding (in words) (Plasma protein binding): highly bound; also recorded: very high plasma protein binding
